# HIV Env fusion = inhibitors of HIV Env-mediated cell fusion. 360,000 tested, 1.1% active. inhibition, % at 12.3 µM. HeLa-JRFL Env/CEM21 cell fusion, luciferase;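 active = mean replicate inhibition score of at least 50 and every replicate individually at or above 50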;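 note: 0% = plate neutral controls and 100% = maraviroc near 300 nM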
# CFTR F508del cor = correctors of CFTR F508del function in bronchial epithelial cells. CFBE cells, YFP halide quenching; stimulated with forskolin plus potentiator P3; % fluorescence drop versus neutral controls. activity (quench increase), % at 7.58 µM. 350,000 tested, 0.36% active;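 active = mean added fluorescence quench of at least 8% versus neutral control, with both replicates also reaching 8%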;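 note: cells transiently co-express mutant CFTR-F508del with the halide-sensitive YFP; corrector assay measuring rescue of mutant channel to the surface after 24 h compound exposure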
# E-selectin induc = induces E-selectin expression in human endothelial cells; AID 686992; 260,000 tested, 0.37% active; activation, % at 7.58 µM; P16581; HUVEC E-selectin immunofluorescence imaging; normalized: neutral wells 0, TNF-alpha wells 100;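 active = mean E-selectin-positive cell signal at least 10% of the positive control, reached in at least 60% of replicates, without over 20% cell loss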
# Target sequence (P16581 whole entry, looked up): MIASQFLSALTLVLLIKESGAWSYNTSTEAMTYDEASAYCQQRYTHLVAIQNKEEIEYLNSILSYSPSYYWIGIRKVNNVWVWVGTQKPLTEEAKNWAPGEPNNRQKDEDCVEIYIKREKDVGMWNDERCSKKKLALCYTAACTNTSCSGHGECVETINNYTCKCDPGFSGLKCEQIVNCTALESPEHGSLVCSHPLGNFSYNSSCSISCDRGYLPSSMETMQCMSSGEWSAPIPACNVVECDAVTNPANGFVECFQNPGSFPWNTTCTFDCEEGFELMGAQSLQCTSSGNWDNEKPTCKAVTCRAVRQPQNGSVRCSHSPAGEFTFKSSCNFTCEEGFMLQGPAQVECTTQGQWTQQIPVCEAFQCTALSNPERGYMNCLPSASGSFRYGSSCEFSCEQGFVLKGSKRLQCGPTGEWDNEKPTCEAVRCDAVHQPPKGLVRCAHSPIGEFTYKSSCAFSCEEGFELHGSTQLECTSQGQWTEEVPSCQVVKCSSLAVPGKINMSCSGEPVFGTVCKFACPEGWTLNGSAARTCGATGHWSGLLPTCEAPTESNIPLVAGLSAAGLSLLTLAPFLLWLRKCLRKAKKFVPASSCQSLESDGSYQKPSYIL
#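 Assay system: HUVEC, human umbilical vein endothelial cells / Amount: 3,000 HUVEC/well / Controls: TNF-alpha positive control, DMSO neutral control / Compound dosing: single concentration / Medium: EGM-2 over gelatin coat / Evaluation: percent E-selectin-positive cells / Signal: immunofluorescence imaging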
# S100A4 MyoIIA = blocks human S100A4 binding to myosin IIA peptide | P26447 | S100A4/TAMRA-MyoIIA peptide fluorescence polarization | inhibition, % at 10.7 µM | 360,000 tested, 0.14% active | AID 652163;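 active = mean inhibition of at least 70% across replicates, with every replicate also reaching that level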
#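 assay system = human S100A4 monomer with TAMRA-labelled myosin IIA peptide | also added = labelled myosin peptide probe, 5 nM | incubation = 5 min between mix addition and reading | control set = DMSO and TFP controls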
# FGF22 binding-1 = shifts melting point of recombinant human FGF22; Q9HCT0; recombinant FGF22 thermal shift, SYPRO orange fluorescence; percent of sucrose octasulfate shift, DMSO zero; activity (Tm shift, normalised), % at 9.99 µM; 340,000 tested, 1.5% active;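 active = mean Tm shift, scaled 0 neutral to 100 positive control, at about 1.3% or above, every replicate too, limit read from the data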
# FGF22 binding-2 = FGF22 (human) binding in thermal shift. recombinant FGF22 thermal shift, SYPRO orange fluorescence. 1,000 tested, 2% active. AID 720646. thermal shift activity, °C (ΔTm) at 38 µM. shares compounds with FGF22 binding-1;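 active = fitted rise in melting shift crosses a set limit at or below the top valid dose tested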
# TSA no protein = shows thermal shift signal without protein, FGF22 counter-screen | shares compounds with FGF22 binding-1 | compound-only SYPRO orange thermal shift counter-screen, no protein | AC50, µM (titrated, usually from 38 µM) | 1,000 tested, 2% active | AID 743019;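 active = rising signal whose fitted curve reaches the 0.54 level within the top valid dose, showing a melting point, actives reach about 13 µM in these data; inactive = the rest, including activity in the opposite direction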; note: value is where the raw curve crosses a fixed level and not half-maximal
# An asterisk follows results filed as active; i = inactive; x = not tested or not shown; [ ] = dose if it differs, or a comment. Sampled rows, rich in hits. Any-hit rate of the full collection: about 2.7%.
SMILES,HIV Env fusion,CFTR F508del cor,E-selectin induc,S100A4 MyoIIA,FGF22 binding-1,others
C/C=C/c1ccc([C@@H]2[C@H]3CN(C(=O)Cc4ccncc4)CCCCN3[C@H]2CO)cc1,x,-3,0,-7,1.3*,FGF22 binding-2=0.039;TSA no protein=i
S=C(NCCc1ccccc1)N1Cc2cc(-c3ccccc3)ccc2-n2nncc2C1,15,-2,0,2,1,
O=C(Cc1ccccn1)N1CCCCN2[C@H](CO)[C@H](c3ccc(-c4ccccc4F)cc3)[C@H]2C1,x,-1,0,-8,0,
CC1CC(C)CC(C)C(O)C(C#N)=CC=CCC(C2CCCC2C(=O)O)OC(=O)CC(O)C(C)C1 (configuration not stated),71*,-2,-1,-1,0,
CNC(=O)Oc1cc2c(cc1C(C)(C)C)CCC2,21,-4,0,-3,44*,
COc1ccc(C2(C#N)CCN(C)CC2)cc1,-23,x,-2,0,0,
CCCNC(=O)N1[C@@H]2c3ccc(-c4cccc(C(=O)N(C)C)c4)c(=O)n3C[C@H]1[C@H](CO)[C@H]2C(=O)O,x,0,0,1,0,
CC1OC(OC2C=C3CCC4C(CCC5(C)C(c6ccc(=O)oc6)CCC45O)C3(C)CC2)C(O)C(OC2OC(CO)C(O)C(O)C2O)C1O (configuration not stated),63*,4,x,-2,0,
CCCCCCn1c(=O)c(C(=O)Nc2cnccn2)c(O)c2ccccc21,3,1,x,0,43*,
O=C(Cc1cccnc1)N1CCCCN2[C@@H](CO)[C@H](c3ccc(/C=C/c4ccccc4)cc3)[C@@H]2C1,x,-1,-1,3,0,
COc1ccc(C#Cc2ccc3c(c2)O[C@H](CN(C)S(=O)(=O)c2ccccc2F)[C@@H](C)CN([C@@H](C)CO)S3(=O)=O)cc1,8[16.7 µM],-1,0,2,2.1*,FGF22 binding-2=0.016;TSA no protein=2.4µM*
c1ccc(-c2ccncc2)cc1,x,-4,x,99*,0,
O=S1(=O)CCN(CCc2c[nH]c3ccccc23)CC1,-3,-1,-1,-3,43*,
CC=Cc1ccc2n(c1=O)C[C@@H]1[C@@H](CO)[C@H](C(=O)OC)[C@H]2N1CC1CCCCC1 (mixture of isomers),x,-2,0,6,0,
Nc1ccc2ccc3cccc[n+]3c2c1,18,15*,x,12,0,
NC(=S)/N=C/c1c(O)[nH]c(=O)[nH]c1=O,-10,-3,x,2,43*,
O=[N+]([O-])c1ccc(N2CCOCC2)c2c1no[n+]2[O-],-229,12*,0,4,0,
CC(C)c1ccc(-n2c(O)c(/C=N/NC(=O)c3ccccc3O)c(=O)[nH]c2=S)cc1,-9,-1,0,-5,1.4*,FGF22 binding-2=0.37;TSA no protein=i
C[C@@H]1O[C@@H](O[C@H]2C[C@@H](O)[C@]3(CO)[C@H]4[C@H](O)C[C@]5(C)[C@@H](C6=CC(=O)OC6)CC[C@]5(O)[C@@H]4CC[C@]3(O)C2)[C@H](O)[C@H](O)[C@H]1O,x,x,x,-6,x,
COc1cc(C2(C#N)CCN(C)CC2)cc(OC)c1OC,-14,0,1,0,43*,
COC(=O)[C@@H]1[C@@H](CO)[C@@H]2Cn3c(ccc(-c4cccc(C(=O)N(C)C)c4)c3=O)[C@H]1N2CC1CC1,x,-1,0,-6,x,
C=CCNC(=S)/N=C/c1c(O)[nH]c(=O)[nH]c1=O,-13,1,x,3,0,
S=C(NCCc1ccccc1)N1Cc2cc(N3CCCCC3)ccc2-n2nncc2C1,75*,-1,0,15,0,
COC(=O)[C@]1(C)C[C@H]1[C@H](NP(=O)(c1ccccc1)c1ccccc1)c1ccccc1,-44,-3,0,84*,0,
CCOC(=O)C(c1c(O)c2ccccc2oc1=O)c1c(O)c2ccccc2oc1=O,-2,-1,0,-2,1.8*,FGF22 binding-2=0.003;TSA no protein=i
SMILES,HIV Env fusion,CFTR F508del cor,E-selectin induc,S100A4 MyoIIA,FGF22 binding-1,others
COc1ccc(OC(=O)N(C)C[C@@H]2OCc3ccccc3-c3c(n(C)c4ccccc34)C(=O)N([C@@H](C)CO)C[C@@H]2C)cc1,x,2,0,1,0,
COC(=O)[C@H]1C[C@@H]1[C@H](NP(=O)(c1ccccc1)c1ccccc1)c1ccccc1,-13,0,0,-4,1.8*,
c1ccc2c(CN3CCCCCC3)c[nH]c2c1,-2,-6,x,-3,0,
O=c1oc2ccccc2c(O)c1C(c1ccccn1)c1c(O)c2ccccc2oc1=O,-17,0,x,18,0,
CCC1(CC)C(=O)C=CNC1=O,-1,29*,2,-1,0,
COC(=O)[C@@H]1[C@@H](CO)[C@@H]2Cn3c(ccc(-c4ccccc4F)c3=O)[C@H]1N2Cc1ccccc1,x,0,-1,-12,0,
CCCN1[C@@H]2Cn3c(ccc(-c4ccc(F)cc4)c3=O)[C@H]1[C@@H](C(=O)OC)[C@@H]2CO,x,2,0,1,0,
CCCCCn1c(=O)c(C(=O)Nc2ccccn2)c(O)c2ccccc21,34,-5,0,-3,0,
N#CC1(c2ccccc2)CCN(C2CC(=O)N(c3ccc4c(c3)OCO4)C2=O)CC1 (configuration not stated),22,-2,x,0,44*,
O=C(Cc1ccccn1)N1CCCCN2[C@H](CO)[C@@H](c3ccc(Br)cc3)[C@@H]2C1,x,0,0,-3,-1,
O=C(O)[C@@H]1[C@@H](CO)[C@@H]2Cn3c(ccc(-c4ccc(F)cc4)c3=O)[C@H]1N2CC1CCCCC1,1[16.7 µM],x,0,11,0,

# High-throughput results from PubChem BioAssay.
